From ChEMBL document CHEMBL1137766, “Synthesis and biological evaluation of 3,4,6-triaryl-2-pyranones as a potential new class of anti-breast cancer agents” (Bioorg Med Chem, 2009) come the findings set out here.

By pIC50 is commonly meant the negative decadic logarithm of the IC50, by convention in mol/L.

For data set [1], the system named is MCF7. The data set can be described thus: Antiproliferative activity against human MCF7 cells expressing estrogen receptor after 48 hrs by MTT assay. The class given is functional, cell-based. The following applies: MCF7, 48 h. A digest of the protocol: (§1)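 MTT reduction: 1 × 10⁴ cells/well seeded in DMEM with 10% FBS, incubated 24 h at 37 °C in CO₂. Compounds diluted in culture medium and applied for 48 h. MTT (5 mg/mL stock) added for 4 h, formazan dissolved in DMSO, absorbance read at 540 nm. IC50 taken from growth inhibition. Vehicle control 0.001% DMSO.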

For data set [2], the system named is MDA-MB-231. The data set can be described thus: Antiproliferative activity against human estrogen receptor deficient MDA-MB-231 cells after 48 hrs by MTT assay. In kind it is functional, cell-based. The following applies: MDA-MB-231, 48 h. In outline: as §1
Another data set has as its system Vero. The data set can be described thus: Cytotoxicity against african green monkey Vero cells after 48 hrs by MTT assay. The class given is cell-based. The following applies: chlorocebus sabaeus. In general terms: Tetrazolium dyes change colour on reduction, which living cells bring about.
Data set [3] can be described thus: Cytotoxicity against osteoblasts after 48 hrs by MTT assay. The following applies: osteoblast. The class given is cell-based.
In data set [4] the target is T1, Estrogen receptor (Homo sapiens) (UniProt P03372).
T1 sequence (whole entry): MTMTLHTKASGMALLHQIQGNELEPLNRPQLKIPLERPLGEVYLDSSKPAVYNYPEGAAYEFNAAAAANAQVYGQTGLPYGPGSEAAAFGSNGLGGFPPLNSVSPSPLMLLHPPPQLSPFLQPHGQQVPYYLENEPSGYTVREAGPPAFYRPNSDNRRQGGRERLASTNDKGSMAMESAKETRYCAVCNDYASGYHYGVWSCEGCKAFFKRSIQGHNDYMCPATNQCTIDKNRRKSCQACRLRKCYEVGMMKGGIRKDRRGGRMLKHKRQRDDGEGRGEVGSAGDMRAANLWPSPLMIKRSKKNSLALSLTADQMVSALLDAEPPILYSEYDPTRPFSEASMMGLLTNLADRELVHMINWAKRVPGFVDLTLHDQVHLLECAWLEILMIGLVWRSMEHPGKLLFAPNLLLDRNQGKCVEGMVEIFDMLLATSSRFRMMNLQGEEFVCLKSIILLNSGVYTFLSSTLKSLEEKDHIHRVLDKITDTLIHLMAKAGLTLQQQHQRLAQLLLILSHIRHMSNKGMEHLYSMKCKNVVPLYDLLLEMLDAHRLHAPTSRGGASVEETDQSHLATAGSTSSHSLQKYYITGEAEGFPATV
Nature of the data set: Transactivation of ERalpha expressed in african green monkey COS7 cells at 5 uM after 24 hrs by luciferase reporter gene assay. To be noted: COS-7. The class given is cell-based. In outline: (§2)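 Cos-7 cells, 40,000 per well, seeded 24 h before co-transfection with 200 ng pGL3-Gal4Tk-Luc reporter plus ERα or ERβ expression plasmid and pRL-CMV. Compounds given, then cells harvested 24 h post-transfection for dual-luciferase assay. Firefly signal normalised to Renilla and GFP, expressed as fold over VP-16 control. Mean ± SD of three independent experiments.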

The target in data set [5] is Estrogen receptor beta (Homo sapiens) (UniProt Q92731). The data set can be described thus: Transactivation of ERbeta expressed in african green monkey COS7 cells at 5 uM after 24 hrs by luciferase reporter gene assay. The following applies: COS-7. The class given is cell-based. In outline: as §2
On the technique in general: A reporter such as luciferase makes a cellular process visible.

Data set [6] relates to MCF7. The data set can be described thus: Induction of apoptosis in human MCF7 cells assessed as DNA fragmentation at 10 uM after 24 hrs by ELISA. The class given is functional, cell-based. In outline:
(§3)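 BrdU-labelled cells incubated with compound for 24 h. Cells lysed 30 min at rt and spun at 250g for 10 min. Supernatant captured on adsorbed anti-DNA antibody, fixed by microwave 5 min, then probed 90 min with peroxidase anti-BrdU; OD read at 370 nm. Kit positive and negative controls used. Duplicates from two independent experiments.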

For data set [7], the system named is MCF7. Nature of the data set: Induction of apoptosis in human MCF7 cells assessed as DNA fragmentation at 20 uM after 24 hrs by ELISA. The class given is functional, cell-based. In outline:
as §3
(In general: In an ELISA, binding on a coated surface is turned into a signal by an enzyme label.)

Data set [8] has as its system MDA-MB-231. Nature of the data set: Induction of apoptosis in human MDA-MB-231 cells assessed as morphological changes at 10 uM after 18 hrs using Hoechst 33342 staining by fluorescent microscopy. The class given is functional, cell-based. A digest of the protocol:
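10,000 cells seeded on 18-mm coverslips and grown 24 h. Medium replaced, then cells treated with 10 µM compound for 18 h. Stained with Hoechst 33342 0.5 µg/ml in 4% paraformaldehyde for 30 min at 37 °C. Random fields imaged by fluorescence microscopy; viable versus apoptotic cells judged qualitatively by fluorescence and nuclear fragmentation.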

For data set [9], the system named is MCF7. The data set can be described thus: Induction of apoptosis in human MCF7 cells assessed as caspase induction at 40 uM after 24 hrs by fluorescence assay. In kind it is functional, cell-based. A digest of the protocol:
(§4)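 Caspase kit covering caspases 2, 3, 6, 7, 8, 9 and 10. MCF-7 cells serum-deprived 4 h, then treated with compound for 24 h at various concentrations. DEVD-rhodamine-110 substrate added; released rhodamine-110 fluorescence read at 560 nm. Camptothecin-treated U937 cells served as positive control. Duplicates from two independent experiments.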

The test system of data set [10] is MDA-MB-231. The data set can be described thus: Induction of apoptosis in human MDA-MB-231 cells assessed as DNA fragmentation at 10 uM after 24 hrs by ELISA. The class given is functional, cell-based. A digest of the protocol: as §3
For data set [11], the system named is MDA-MB-231. Nature of the data set: Induction of apoptosis in human MDA-MB-231 cells assessed as DNA fragmentation at 20 uM after 24 hrs by ELISA. In kind it is functional, cell-based. A digest of the protocol:
as §3

In data set [12] the test system is MCF7. Nature of the data set: Induction of apoptosis in human MCF7 cells assessed as caspase induction at 20 uM after 24 hrs by fluorescence assay. In kind it is functional, cell-based. In outline: as §4
The subject of data set [13] is MDA-MB-231. Nature of the data set: Induction of apoptosis in human MDA-MB-231 cells assessed as caspase induction at 20 uM after 24 hrs by fluorescence assay. In kind it is functional, cell-based.
The subject of data set [14] is MDA-MB-231. The data set can be described thus: Induction of apoptosis in human MDA-MB-231 cells assessed as caspase induction at 40 uM after 24 hrs by fluorescence assay. In kind it is functional, cell-based.
For data set [15], the target named is T2, Prostaglandin G/H synthase 2 (Homo sapiens, UniProt P35354).
T2 sequence (P35354 whole entry): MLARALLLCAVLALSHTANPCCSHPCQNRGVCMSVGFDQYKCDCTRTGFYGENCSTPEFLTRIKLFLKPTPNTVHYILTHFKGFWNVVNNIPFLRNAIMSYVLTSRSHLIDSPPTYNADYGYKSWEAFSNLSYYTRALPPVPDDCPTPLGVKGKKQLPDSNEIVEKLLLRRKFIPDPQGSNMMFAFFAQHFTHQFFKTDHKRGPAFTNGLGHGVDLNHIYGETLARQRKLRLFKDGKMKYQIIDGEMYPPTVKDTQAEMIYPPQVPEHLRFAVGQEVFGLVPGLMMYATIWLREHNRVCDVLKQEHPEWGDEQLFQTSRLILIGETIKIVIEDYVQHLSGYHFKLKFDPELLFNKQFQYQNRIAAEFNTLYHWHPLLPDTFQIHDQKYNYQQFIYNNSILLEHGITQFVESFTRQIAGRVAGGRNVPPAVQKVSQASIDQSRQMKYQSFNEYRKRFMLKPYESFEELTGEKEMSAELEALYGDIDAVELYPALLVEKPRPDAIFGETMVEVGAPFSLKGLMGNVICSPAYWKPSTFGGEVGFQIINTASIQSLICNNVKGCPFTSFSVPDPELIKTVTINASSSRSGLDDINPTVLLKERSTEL

pIC50: −log10 of the molar value. Activity calls are given as the source filed them. The rule behind the calls is not given here. A value given as a limit tells only on which side of the number the result lay.

Chain of Estrogen receptor beta (Homo sapiens) (Q92731 whole entry): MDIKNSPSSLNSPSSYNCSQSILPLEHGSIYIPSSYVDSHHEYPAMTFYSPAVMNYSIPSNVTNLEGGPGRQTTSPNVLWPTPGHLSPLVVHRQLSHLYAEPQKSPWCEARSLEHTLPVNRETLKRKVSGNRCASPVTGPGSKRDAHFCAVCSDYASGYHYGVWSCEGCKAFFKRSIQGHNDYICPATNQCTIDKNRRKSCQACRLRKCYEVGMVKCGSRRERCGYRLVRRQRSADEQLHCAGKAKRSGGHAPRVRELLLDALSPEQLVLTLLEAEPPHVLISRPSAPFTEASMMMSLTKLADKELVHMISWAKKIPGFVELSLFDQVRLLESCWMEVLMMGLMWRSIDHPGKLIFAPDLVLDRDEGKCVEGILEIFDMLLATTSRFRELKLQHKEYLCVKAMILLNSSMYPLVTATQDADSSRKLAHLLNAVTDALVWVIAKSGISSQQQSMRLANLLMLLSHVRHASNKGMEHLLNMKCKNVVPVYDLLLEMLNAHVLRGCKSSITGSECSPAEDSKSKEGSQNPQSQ

As for `O=c1oc(-c2ccccc2)cc(-c2ccccc2)c1-c1ccc(OCCN2CCCCC2)cc1`, the figures for the pIC50 in the data set with MCF7 [1] and in the data set on MDA-MB-231 [2] were less than 4.30 and less than 4.00, respectively.

Consider `O=c1oc(-c2ccc(OCCN3CCCC3)cc2)cc(-c2ccccc2)c1-c1ccccc1`, for which the pIC50 in the data set with MCF7 [1] was 4.60; in the data set on MDA-MB-231 [2], 4.47. Besides, the Activity result (with Vero; in data set [3]) was “Toxic” each time.

Turning to `O=c1oc(-c2ccccc2)cc(-c2ccccc2)c1-c1ccc(O)cc1`, the pIC50 in the data set with MCF7 [1] was 4.60; in the data set with MDA-MB-231 [2], 4.42. In addition, the Activity result (with Vero; in data set [3]) was “Non-toxic” each time. Also, the outcome (in data set [4]; in [5]; in the data set with MCF7 [6]; with MCF7 [7]) was inactive. Moreover, the outcome with MDA-MB-231 [8] and in the data set on MCF7 [9] was Active.

As for `O=c1oc(-c2ccc(O)cc2)cc(-c2ccccc2)c1-c1ccccc1`, the pIC50 with MCF7 [1] is 4.68; in the data set on MDA-MB-231 [2], 4.89. For the same compound, the Activity entry (with Vero; in data set [3]) was “Toxic” in each case.

In the case of `O=c1oc(-c2ccccc2)cc(-c2ccc(OCCN3CCCCC3)cc2)c1-c1ccccc1`, the pIC50 was 4.59 in the data set on MCF7 [1] and 4.96 in the data set with MDA-MB-231 [2]. Also, the Activity entry (with Vero; in [3]) was “Toxic” each time.

For the compound `O=c1oc(-c2ccccc2)cc(-c2ccccc2)c1-c1ccc(OCCN2CCCC2)cc1`, the results for the pIC50 in the data set on MCF7 [1] and in the data set on MDA-MB-231 [2] were 4.64 and less than 4.00, respectively.

For the compound `O=c1oc(-c2ccccc2)cc(-c2ccc(OCCN3CCCC3)cc2)c1-c1ccccc1`, the pIC50 was 4.85 with MCF7 [1] and 5.05 with MDA-MB-231 [2]. For the same compound, the Activity entry (in the data set with Vero; in [3]) was “Toxic” in each case.

As to `O=c1oc(-c2ccc(O)cc2)cc(-c2ccc(O)cc2)c1-c1ccccc1`, the values for the pIC50 in the data set on MCF7 [1] and in the data set with MDA-MB-231 [2] were 4.85 and 4.59, respectively. The Activity result (in the data set with Vero; in data set [3]) was “Non-toxic” throughout. The outcome (in data set [4]; in data set [5]; in the data set on MDA-MB-231 [13]; with MDA-MB-231 [14]) was inactive. The outcome in the data set with MCF7 [7], in the data set on MDA-MB-231 [10], with MDA-MB-231 [11], in the data set on MDA-MB-231 [8] and in the data set with MCF7 [12] was Active.

On to `O=c1oc(-c2ccccc2)cc(-c2ccc(O)cc2)c1-c1ccccc1`, for which the pIC50 was 4.42 in the data set on MCF7 [1] and less than 4.00 in the data set on MDA-MB-231 [2].

Take `COc1ccc(-c2cc(-c3ccccc3)oc(=O)c2-c2ccc(OCCN3CCCCC3)cc2)cc1`: the figures for the pIC50 with MCF7 [1] and in the data set with MDA-MB-231 [2] were 4.80 and 4.92, respectively. Besides, the Activity result (in the data set with Vero; in data set [3]) was “Toxic” in each case.

In the case of `COc1ccc(-c2cc(-c3ccccc3)c(-c3ccc(O)cc3)c(=O)o2)cc1`, the results for the pIC50 with MCF7 [1] and in the data set with MDA-MB-231 [2] were 4.85 and 4.77, respectively. Further, the Activity entry (in the data set on Vero; in data set [3]) was “Non-toxic” throughout. The outcome (in data set [4]; in [5]; with MCF7 [6]; in the data set with MCF7 [7]; in the data set with MDA-MB-231 [13]; in the data set with MDA-MB-231 [14]) was inactive. The outcome with MDA-MB-231 [8] and in the data set with MCF7 [12] was Active.

As for `COc1ccc(-c2cc(-c3ccccc3)oc(=O)c2-c2ccc(O)cc2)cc1`, the pIC50 with MCF7 [1] is less than 4.30; with MDA-MB-231 [2] it was less than 4.00.

In the case of `O=c1oc(-c2ccc(O)cc2)cc(-c2ccccc2)c1-c1ccc(O)cc1`, the figures for the pIC50 with MCF7 [1] and with MDA-MB-231 [2] were 4.59 and less than 4.00, respectively.

Take `CC/C(=C(\c1ccccc1)c1ccc(OCCN(C)C)cc1)c1ccccc1` [TAMOXIFEN]: the pIC50 in the data set with MCF7 [1] is 5.00; in the data set with MDA-MB-231 [2], 4.70.

For `COc1ccc(-c2cc(-c3ccccc3)c(-c3ccc(S(C)(=O)=O)cc3)c(=O)o2)cc1`, the pIC50 in data set [15] was 7.70.

`O=c1oc(-c2ccc(OCCN3CCCCC3)cc2)cc(-c2ccccc2)c1-c1ccccc1`: the pIC50 with MCF7 [1] was 4.62; in the data set on MDA-MB-231 [2], less than 4.00.

Turning to `O=c1oc(-c2ccccc2)cc(-c2ccc(O)cc2)c1-c1ccc(O)cc1`, the pIC50 was 4.62 in the data set with MCF7 [1] and 4.57 with MDA-MB-231 [2]. Besides, the Activity result (in the data set on Vero; in data set [3]) was “Non-toxic” throughout. The outcome (in data set [4]; in data set [5]; in the data set on MDA-MB-231 [13]; in the data set on MDA-MB-231 [14]) was inactive. The result in the data set with MCF7 [6], with MCF7 [7], in the data set with MDA-MB-231 [11], in the data set with MDA-MB-231 [8] and with MCF7 [12] was Active.
